Screening data (PubChem BioAssay)
MrgX1 agonist: human MrgX1 receptor agonism, primary screen; Q96LB2; AID 588627; B-score at 10 µM; 0.44% of 310,000 active; MrgX1-HEK293 cells, Fluo-4 calcium fluorescence, agonist mode; hits give high values;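 active means calcium response B-score plate-corrected fluorescence ratio at least 3 library SD, with starting fluorescence B-score inside 5 SD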
Target sequence (Q96LB2 whole entry, looked up): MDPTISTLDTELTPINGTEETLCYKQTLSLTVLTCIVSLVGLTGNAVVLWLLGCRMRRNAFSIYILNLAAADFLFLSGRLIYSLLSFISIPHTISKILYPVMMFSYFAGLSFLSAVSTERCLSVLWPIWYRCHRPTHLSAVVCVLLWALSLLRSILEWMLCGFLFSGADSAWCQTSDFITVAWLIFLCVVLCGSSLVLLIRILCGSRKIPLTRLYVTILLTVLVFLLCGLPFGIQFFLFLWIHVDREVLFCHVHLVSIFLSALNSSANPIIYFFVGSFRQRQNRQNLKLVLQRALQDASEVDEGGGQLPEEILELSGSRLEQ
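Test system: HEK293 cells stably expressing human MrgX1 receptor; amount: 15,000 cells per well; doses: compound delivered in addition one of three; times: overnight plating before 1 h dye loading; detection: Fluo-4 NW calcium-flux fluorescence, kinetic read; read-out basis: B-scored fluorescence response ratio; controls: positive and negative controls per plate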
RGS4 inh: inhibitors of human RGS4. P49798. HEK293 M3R/RGS4 inducible, Fluo-4 calcium flux; hits give high values; triggered by carbachol at its EC20. B-score at 10 µM. 0.45% of 310,000 active;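 active means B-score, a plate-corrected calcium signal, over three deviations above library mean, with baseline fluorescence within five deviations of library mean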;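 further: RGS4 expression induced by doxycycline in cells with stable M3 receptor; B-score is computed from the integrated fluorescence ratio over baseline after carbachol; higher B-score means a larger calcium signal and so more RGS4 inhibition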
Target sequence (P49798 whole entry, looked up): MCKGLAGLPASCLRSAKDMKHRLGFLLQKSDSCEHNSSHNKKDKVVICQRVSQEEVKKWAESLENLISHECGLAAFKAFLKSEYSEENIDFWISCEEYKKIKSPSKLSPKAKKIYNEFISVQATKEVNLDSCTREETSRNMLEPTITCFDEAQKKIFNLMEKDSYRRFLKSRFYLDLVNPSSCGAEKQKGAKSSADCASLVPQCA
RGS4 act: RGS4 potentiation or activation. HEK293 M3R/inducible RGS4, carbachol calcium flux Fluo4; hits give low values. B-score at 10 µM. 0.92% of 310,000 active;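 active means B-score of the integrated calcium signal more than 4 SD below the library mean, with starting fluorescence not abnormally high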;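 further: negative B-score means reduced calcium response which marks RGS4 activation or potentiation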
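Assay system: HEK293 FlpIn-TREx cells, stable M3R, doxycycline-inducible RGS4 / Probe or stimulus: carbachol, ECmax concentration / Times: overnight RGS4 induction, 30 min dye load 37 °C, 20 min compound RT / Signal: kinetic calcium fluorescence imaging with Fluo4-AM dye, 2 µM / Measure: Agonist-evoked peak-minus-minimum fluorescence over baseline, integrated ratio, B score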
MrgX1 allo act: allosterically activates human MrgX1 receptor signaling | Q96LB2 | B-score at 10 µM | 0.63% of 310,000 active | MrgX1-HEK293, Fluo-4 calcium flux, FDSS; hits give high values | AID 588675;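 active means plate-corrected calcium response at least 3 library SD above typical, normal starting fluorescence, not activating the receptor alone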;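 further: compound read alongside a low EC10 to EC30 dose of BAM8-22 agonist; peak minus trough fluorescence over baseline measured at the second addition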
MrgX1 antag: human MrgX1 receptor antagonism, primary screen; Q96LB2; MRGX1-HEK293 calcium flux, Fluo-4, BAM8-22 antagonism; hits give low values; B-score at 10 µM; 1.3% of 310,000 active; AID 588676;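 active means calcium-response B-score plate-corrected more than 3 library SD below zero, starting fluorescence within 5 deviations, no agonist response on first addition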;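 further: peak minus trough fluorescence over baseline after final BAM8-22 challenge near maximal dose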
RGS4 block valid: RGS4 inhibitor validation | 65% of 1,700 active | calcium response, % at 10 µM | AID 492999 | HEK293 M3R/RGS4, carbachol calcium Fluo-4 fluorescence; carbachol added at its EC20; 0 = buffer wells, 100 = carbachol control | shares compounds with RGS4 inh;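 active means duplicate-averaged calcium response above the buffer-only control mean plus 5 SD of those controls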;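 further: integrated fluorescence ratio F max minus min over baseline F0; higher response in RGS4-induced cells means RGS4 inhibition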
M3R Ca ctr: checks RGS4 inhibitor effects in non-induced HEK293 M3R cells; AID 493000; 20% of 1,900 active; shares compounds with RGS4 inh; activity (percent), % at 10 µM; carbachol calcium Fluo-4; submaximal (EC20) carbachol stimulus; buffer wells 0%, carbachol control wells 100%; call rule not given here;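 further: RGS4 induction absent so cells express M3R without RGS4; higher means more calcium signal and flags a non-specific hit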
RGS4 inh ctr2: signal in non-induced cells without carbachol, RGS4 inhibitor counter-screen; shares compounds with RGS4 inh; HEK293 M3R/RGS4 non-induced, Fluo-4 calcium, no carbachol; normalised: buffer wells 0%, carbachol wells 100%; calcium response (agonist-mode artifact), % at 10 µM; 22% of 1,900 active;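 active means duplicate-averaged calcium rise in uninduced cells above buffer wells' mean plus 5 SD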
Large screens that a line does not name were inactive (follow-up assays come after a bar, where shown). Rows were chosen to be rich in hits. Some 3.5% of all compounds tested hit in one or more screens of this group.

CC(C)OP(=O)(OC(C)C)/C(C=O)=N\Nc1ccc([N+](=O)[O-])cc1	RGS4 inh 6.6 | RGS4 block valid 13% | M3R Ca ctr inactive | RGS4 inh ctr2 inactive
Cc1cc(Cl)n2c(nc3ccccc32)c1C#N	RGS4 inh 11 (no result: MrgX1 agonist, MrgX1 allo act, MrgX1 antag) | RGS4 block valid 31% | M3R Ca ctr inactive | RGS4 inh ctr2 10%
CCCOC(=O)Cn1cnc2scc(-c3ccc(OC)cc3)c2c1=O	none
O=C(CSc1nnc(-c2cccs2)o1)N1CCc2ccccc21	none
CCCC(NC(=O)COc1cc2c(c3oc(=O)cc(C)c13)CCC(C)(C)O2)C(=O)O (stereo unspecified)	none | RGS4 block valid inactive | M3R Ca ctr inactive | RGS4 inh ctr2 inactive
Cc1ccc(NCC(=O)N/N=C/c2cccc(Oc3ccccc3)c2)cc1	RGS4 inh 13 | RGS4 block valid 20% | M3R Ca ctr inactive | RGS4 inh ctr2 inactive
Fc1ccc(-c2cn(-c3ccccc3)c3[n+]2CCS3)cc1	none
COc1ccccc1NC(=O)Cc1noc(CSc2nnc(C)s2)n1	none
Cc1ccc(SCC(=O)NCc2ccccc2)cc1	none
COc1cc2c(cc1OC)-c1cc(NC3CCCC3)nc(=O)n1CC2	none
CCOC(=O)N1CCN(C(=O)CN(C)S(=O)(=O)c2ccc(Cl)cc2)CC1	none
Cc1cc(NC(=S)N(CCCN2CCOCC2)Cc2ccco2)ccc1Cl	none
Cc1ccc(Cn2cccc2/C=C2/C(=N)N3C=CSC3=NC2=O)cc1	none | RGS4 block valid inactive | M3R Ca ctr inactive | RGS4 inh ctr2 inactive
Cc1ccc(NCC(=O)N/N=C/c2cc(O)ccc2[N+](=O)[O-])cc1	RGS4 inh 5.2 | RGS4 block valid inactive | M3R Ca ctr inactive | RGS4 inh ctr2 inactive
COCCCNC(=O)CC1Oc2ccccc2NC1=O (stereo unspecified)	none
Nc1nc(Nc2ccccc2)nc2c1ncn2[C@@H]1O[C@H](CO)[C@@H](O)[C@H]1O	RGS4 inh 6.2, MrgX1 allo act 6.5 | RGS4 block valid 24% | M3R Ca ctr inactive | RGS4 inh ctr2 357%
Cc1ccc(C(=O)NC(=S)NNC(=O)c2ccccc2O)cc1	none
Cc1ccc(CCNC(=O)c2nnn(-c3cccc(C)c3)c2N)cc1	none
NCCOc1ccc(C23CC4CC(CC(C4)C2)C3)cc1	RGS4 inh 10.9 | RGS4 block valid 20.0% | M3R Ca ctr inactive | RGS4 inh ctr2 72.0%
CCN(CC)S(=O)(=O)c1cccc(N=Nc2c(O)c3ccccc3oc2=O)c1	none
COC(=O)c1nn(C23CC4CC(CC(C4)C2)C3)c2c1C(=O)N(c1ccc(F)cc1)C2=O	none | RGS4 block valid inactive | M3R Ca ctr inactive | RGS4 inh ctr2 inactive
O=C(COc1ccc([N+](=O)[O-])cc1)NCCC1=CCCCC1	RGS4 inh 5 | RGS4 block valid inactive | M3R Ca ctr inactive | RGS4 inh ctr2 inactive
CN(C)C=NC(=O)c1ccc(N2CCN(c3ncc(C(F)(F)F)cc3Cl)CC2)cc1	RGS4 inh 8.24 | RGS4 block valid 18.0% | M3R Ca ctr inactive | RGS4 inh ctr2 inactive
CN1C(=O)S/C(=C\c2ccccc2OCc2ccc(C(=O)O)cc2)C1=O	RGS4 inh 6.2 | RGS4 block valid 14% | M3R Ca ctr inactive | RGS4 inh ctr2 inactive
CC(C)N1C(=O)S/C(=C/c2ccccc2OCc2ccc(C(=O)O)cc2)C1=O	none | RGS4 block valid inactive | M3R Ca ctr inactive | RGS4 inh ctr2 inactive
CSC1=NCCN1C(=O)COc1ccccc1	none
Cc1ccc(CNC(=O)c2cn(C3CCCCC3)c(=O)c3c2c2ccccc2n3C)o1	RGS4 inh 6.1 | RGS4 block valid 13% | M3R Ca ctr inactive | RGS4 inh ctr2 inactive
CC(C)(CO)NS(=O)(=O)c1ccc2c(c1)C(=NO)c1cc(S(=O)(=O)NC(C)(C)CO)ccc1-2	RGS4 inh 11 | RGS4 block valid 16% | M3R Ca ctr inactive | RGS4 inh ctr2 inactive
CC(C)/C=C1\CC/C(=C\c2cccnc2)C1=O	none | M3R Ca ctr inactive | RGS4 inh ctr2 inactive
COc1ccc(OC)c(Nc2nc(N)nc(CSc3nnc(N)s3)n2)c1	none
CC(C)c1nnc(NC(=O)C2CCN(C(=O)Nc3ccc(Cl)cc3)CC2)s1	none
COc1ccc(/C=C(\NC(=O)c2ccccc2)C(=O)NCc2cccnc2)cc1	none | RGS4 block valid inactive | M3R Ca ctr inactive | RGS4 inh ctr2 inactive
COc1cc(/C=C2\C(=N)N3N=C(S(C)(=O)=O)SC3=NC2=O)cc(OC)c1OCCOc1cccc(C)c1	none
Cc1c(Cl)c([N+](=O)[O-])nn1CCCC(=O)NCCc1ccccc1	none
Cc1ccc(-c2ccc(/C=C3\C(=O)ON=C3c3ccccc3)o2)c([N+](=O)[O-])c1	RGS4 inh 12, MrgX1 antag -6.3 | RGS4 block valid inactive | M3R Ca ctr inactive | RGS4 inh ctr2 14%
COc1ccc(Nc2nc(N)nc(CSc3nnc(C)s3)n2)cc1	none | RGS4 block valid inactive | M3R Ca ctr inactive | RGS4 inh ctr2 inactive
CCC(CC)C1C(C#N)=C(N)Oc2cc(C)oc(=O)c21 (stereo unspecified)	none
CCn1ccc(C(=O)N2CCN(c3ncccn3)CC2)n1	none
N#Cc1ccsc1NC(=O)C1CCCN1S(=O)(=O)c1cccs1 (stereo unspecified)	none
Cc1cccc(NCC(=O)N/N=C\c2cccc(Oc3ccccc3)c2)c1	none | M3R Ca ctr inactive | RGS4 inh ctr2 inactive
COc1ccc(-c2csc(NC3OC(=O)c4c3ccc(OC)c4OC)n2)cc1OC (stereo unspecified)	RGS4 inh 11 | RGS4 block valid 44% | M3R Ca ctr inactive | RGS4 inh ctr2 inactive
O=C(CSc1nncs1)Nc1ccc(Cl)cc1C(F)(F)F	none
O=c1[nH][nH]c(-c2ccccc2O)c1C(C[N+](=O)[O-])c1ccccc1 (stereo unspecified)	none | RGS4 block valid inactive | M3R Ca ctr inactive | RGS4 inh ctr2 inactive
Cc1ccccc1C1CC(c2ccccc2OC(F)F)Nc2ncnn21 (stereo unspecified)	RGS4 inh 5.3 | RGS4 block valid 11% | M3R Ca ctr inactive | RGS4 inh ctr2 inactive
Cc1ccc(C)c(/C=C2\CCn3c2nc2cc(C(=O)O)ccc2c3=O)c1	none | RGS4 block valid inactive | M3R Ca ctr inactive | RGS4 inh ctr2 inactive
COc1ccc(OC)c(NC(=O)c2cc(S(=O)(=O)N(C)C)ccc2N2CCCC2)c1	none
Nc1ncnc2c1ncn2C1OC(CO)C(O)C1N (stereo unspecified)	none | M3R Ca ctr inactive | RGS4 inh ctr2 inactive
CC1CCC(NC(=O)CCC(=O)N2CC(C)Oc3ccccc32)CC1 (stereo unspecified)	none
Cc1ccccc1NC(=O)C(=Cc1ccc(C(=O)O)cc1)C(=O)Nc1ccccc1C	RGS4 inh 10 (no result: MrgX1 agonist, MrgX1 allo act, MrgX1 antag) | RGS4 block valid 53% | M3R Ca ctr inactive | RGS4 inh ctr2 inactive
Cc1cccc(N(Cc2cc3ccc(C)cc3[nH]c2=O)C(=O)c2ccco2)c1	none | M3R Ca ctr inactive | RGS4 inh ctr2 inactive
CNc1nc(N)c([N+](=O)[O-])c(Nc2ccccc2OC)n1	RGS4 inh 11 | RGS4 block valid 12% | M3R Ca ctr 44% | RGS4 inh ctr2 inactive
